Experimental data: PubChem BioAssay AID1515 (The Scripps Research Institute Molecular Screening Center, 2009)
Among all 220,000 compounds or so, about 440 (0.2%) were called active. The sample holds actives, similar compounds and a random draw of the others, so the mix is not that of the screen.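 Rule for the calls: active = inhibition above the campaign mean of all tested compounds plus 3 SD (cut at about 14% in these data); inactive = the rest.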

Molecular target: Serine hydrolase RBBP9 (Homo sapiens) (UniProt O75884)
Assay: human RBBP9 inhibitors, primary screen, biochemical, fluorescence polarization, FP-Rh probe, HTS (AID 1515);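 note: plate controls were DMSO wells with RBBP9 for no effect and wells lacking RBBP9 protein for full effect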
Conditions: recombinant RBBP9, FP-Rh probe fluorescence polarization; at 7.94 µM; hits give high values
Procedure, shortened: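 Measured by – fluorescence polarization · Test system – RBBP9 protein · Input – 2.5 µM RBBP9 dispensing solution, before mixing · Measure – percent inhibition from mP, scaled between DMSO and no-protein wells · Benchmarks – DMSO-treated enzyme wells and wells lacking RBBP9 · Times – preincubation 30 min plus labeling 45 min at 25 °C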

Serine hydrolase RBBP9 (Homo sapiens), sequence (O75884 whole entry, looked up): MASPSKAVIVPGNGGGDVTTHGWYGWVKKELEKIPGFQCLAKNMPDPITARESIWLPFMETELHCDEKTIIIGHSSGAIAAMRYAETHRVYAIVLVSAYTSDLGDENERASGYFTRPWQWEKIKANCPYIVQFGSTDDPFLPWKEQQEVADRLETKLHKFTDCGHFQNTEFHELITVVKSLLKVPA

Row | Compound | inhibition
1 | Cc1ccc(C)c(S(=O)(=O)N2CCN(CC(=O)Nc3ccc([N+](=O)[O-])cc3)CC2)c1 | -5.91% (inactive)
2 | Cc1cc([N+](=O)[O-])nn1CC(=O)Nc1ccc(Cc2ccncc2)cc1 | -7.35% (inactive)
3 | CC(C)n1c(=S)[nH]c2cc(C(F)(F)F)ccc21 | -5.5% (inactive)
4 | CCN(CC)Cc1nc2sc(C)c(C)c2c(=O)[nH]1 | 0.79% (inactive)
5 | CCC(=O)c1ccc(OCC(O)CN2CC(C)OC(C)C2)cc1 (configuration not stated) | -8.04% (inactive)
6 | COC(=O)Cc1ccc(NC(=S)NCc2ccco2)cc1 | -2.67% (inactive)
7 | O=C(NCc1ccccn1)c1ccc2nc(-c3ccco3)c(-c3ccco3)nc2c1 | -0.69% (inactive)
8 | Cc1ccc(S(=O)(=O)N(C)C)cc1NC(=O)c1n[nH]c(=O)c2ccccc12 | 1.59% (inactive)
9 | N#Cc1cc([N+](=O)[O-])ccc1Oc1cccc(/C=N/NC(=O)c2ccc(Cl)cc2)c1 | 1.74% (inactive)
10 | O=C(O)CCS(=O)(=O)c1ccc(-c2ccccc2)cc1 | -1.5% (inactive)
11 | Brc1ccc(-c2n(-c3ccccn3)c3ccccc3[n+]2-c2ccccn2)cc1 | 0.06% (inactive)
12 | O=[N+]([O-])c1c(NCCO)cc(Sc2nc3ccccc3s2)c2nonc12 | 16.6% (active)
13 | CC(C)N(Cc1nc(-c2ccc3c(c2)OCO3)no1)CC1CCC(=O)N1 (configuration not stated) | -10.1% (inactive)
14 | COc1cc2c(cc1OC)CC1(CCCCC1)N=C2 | -7.64% (inactive)
15 | CCOc1ccccc1N(CC(=O)NC1CCCCC1)C(=O)CCCC(=O)Nc1ccccn1 | -3.56% (inactive)
16 | CC(C)c1ccc(Nc2nnc(SCC(=O)c3nnc(-c4ccccc4)o3)s2)cc1 | -10.9% (inactive)
17 | O=C(COc1ccc(Cl)cc1)N1CCN(c2cccc(C(F)(F)F)c2)CC1 | -0.45% (inactive)
18 | O=C(c1c(Cl)cccc1Cl)N1CCN(c2cccc3[nH]ccc23)CC1 | -7.2% (inactive)
19 | COc1cccc(NC(=O)c2ccc3c(SCC(=O)O)c4c(nc3c2)CCCC4)c1 | 14.3% (active)
20 | COC(=O)c1ccc(C2C3=C(Nc4nnnn42)c2ccccc2OC3)cc1 (configuration not stated) | -9.06% (inactive)
21 | Cc1ccc(-c2nc(C)sc2CC(=O)O)cc1 | -5.14% (inactive)
22 | COc1ccc(C2NC(=S)NC3=C2CCc2ccccc23)cc1OC (configuration not stated) | -1.09% (inactive)
23 | O=C(NNC1CC(=O)N(c2cccc(Cl)c2)C1=O)c1cccnc1 (configuration not stated) | -9.81% (inactive)

Row | Compound | inhibition
24 | CSCCC(NC(=O)c1ccco1)C(=O)OCC(=O)Nc1ncc(Cl)c(C)c1Cl (configuration not stated) | -5.55% (inactive)
25 | COc1ccc(NS(=O)(=O)c2cc(NC(=O)CC(=O)c3ccc([N+](=O)[O-])cc3)ccc2C)cc1 | 28.9% (active)
26 | COc1cccc(N(Cc2nnc3n2CCCCC3)C(=O)Nc2ccccc2F)c1 | -3.77% (inactive)
27 | CCCc1nc2oc3c(OCC)ncnc3c2c2c1COC(C)(C)C2 | -0.01% (inactive)
28 | COc1ccc(C(=O)NN2C(=O)C3C(c4ccccc4)C=CC(c4ccccc4)C3C2=O)cc1 (configuration not stated) | -6.27% (inactive)
29 | Cc1ccc(OCC(=O)N2CCN(C(=O)c3cccnc3)CC2)cc1 | -7.21% (inactive)
30 | CSc1ccccc1NC(=O)CN(C)CC(=O)Nc1ccc(Cl)cc1[N+](=O)[O-] | 6.47% (inactive)
31 | Cc1cc(C#N)c(SCC(N)=O)nc1-c1ccc(F)cc1 | -8.75% (inactive)
32 | CCCc1nc(SCC(=O)Nc2ccc(S(=O)(=O)N(C)C)cc2)c2ccccc2n1 | -8.27% (inactive)
33 | Cc1ccc(CN2CCN(Cc3ccccc3-c3ccco3)CC2CCO)o1 (configuration not stated) | -3.63% (inactive)
34 | COc1ccc(C(C[N+](=O)[O-])n2nc(C)cc2C)cc1 (configuration not stated) | -13.8% (inactive)
35 | CCC(=O)Nc1c(C)n[nH]c1C | -4.5% (inactive)
36 | COCCOC(=O)C1=C(C)Nc2nc(C)nn2C1c1ccccc1 (configuration not stated) | 0.85% (inactive)
37 | O=C(NCCCn1ccnc1)C(=O)NCC1OCCN1S(=O)(=O)c1cc(F)ccc1F (configuration not stated) | -2.12% (inactive)
38 | Cc1ccc(C)c(Cn2cnc3c(oc4ccccc43)c2=O)c1 | -1.77% (inactive)
39 | C#CCOCCOCCOCCNc1nc(N2CCN(C(=O)[C@H](C(C)C)n3cc(CCO)nn3)CC2)nc(N2CCN(C(=O)[C@H](C(C)C)n3cc(CCO)nn3)CC2)n1 | -3.79% (inactive)
40 | CCOC(=O)c1sc(=NC(=O)/C=C/c2cccs2)n(C)c1C | -10.7% (inactive)
41 | O=[N+]([O-])c1ccc(N2CCN(c3ccc(O)cc3)CC2)c(Cl)c1 | -8.4% (inactive)
42 | COc1ccc(C2CC(c3ccccc3)=NN2C(=O)CSc2nccc(=O)[nH]2)cc1 (configuration not stated) | -13.6% (inactive)
43 | Nc1nnc(SCC(=O)OCc2ccc(Cl)c(Cl)c2)s1 | -1.35% (inactive)
44 | Cc1cc(/C=C(/C#N)C(=O)Nc2ccc(Cl)cc2)c(C)n1-c1cccnc1 | -4.94% (inactive)
45 | CN1CCN(C(c2cc3cc4c(cc3[nH]c2=O)OCCO4)c2nnnn2C2CCCC2)CC1 (configuration not stated) | -9.4% (inactive)
46 | Cc1ccc(C(C(=O)NC2CCCC2)N(Cc2ccco2)C(=O)CCC(=O)Nc2ccccn2)cc1 (configuration not stated) | -4.24% (inactive)

Row | Compound | inhibition
47 | COCCN(Cc1nc(-c2ccc(C(F)(F)F)cc2)no1)C(C)C | 15% (active)
48 | CCC(=O)c1ccc(OCC(O)CN2CCN(c3cccc(C(F)(F)F)c3)CC2)cc1 (configuration not stated) | 17.3% (active)
49 | COc1ccc(-c2nnn(Cc3nc(N)nc(N4CCCCC4)n3)n2)cc1 | -9.6% (inactive)
50 | CC(OC(=O)c1ccc(NS(=O)(=O)c2ccc3[nH]c(=O)[nH]c3c2)cc1)C(=O)Nc1cccc(Cl)c1Cl (configuration not stated) | -24.3% (inactive)
51 | C[N+](C)(C)CCOP(=O)([O-])OC[C@H](O)CO | 0.46% (inactive)
52 | COc1ccc(NC(C)=O)cc1NC(=O)CN1CCN(C2c3ccccc3-c3ccccc32)CC1 | -0.61% (inactive)
53 | Cc1occc1C(=O)N1CCCc2ccccc21 | 7.03% (inactive)
54 | O=C(Cc1cccs1)N/N=C/c1ccc(OCc2ccccc2)cc1 | -9.96% (inactive)
55 | Cc1c(CCO)sc[n+]1CC(=O)OC12CC3CC(CC(C3)C1)C2 | 6.14% (inactive)
56 | Oc1c(C(c2cccs2)N2CCN(c3ccc(F)cc3)CC2)sc2ncnn12 (configuration not stated) | -6.82% (inactive)
57 | Cc1ccnc(SCC(N)=O)n1 | -18.6% (inactive)
58 | Cc1cccc(C)c1Nc1c(-c2ccccc2O)nc2ncccn12 | 4.64% (inactive)
59 | Oc1ccc(N=Cc2sc3ccccc3c2Cl)cc1 | 15.9% (active)
60 | COc1cc2c3c(c1)/C(=C1/SC(=S)NC1=O)C(=O)N3C(C)(C)C=C2C | -0.69% (inactive)
61 | COC(=O)c1ccccc1NC(=O)Cc1ccccc1OC | 6.78% (inactive)
62 | COc1ccc(OC)c(NC(=S)N2CCc3ccccc3C2)c1 | 1.81% (inactive)
63 | CCCCCc1nnc(NC(=O)c2ccc(=O)n(C)n2)s1 | -7.4% (inactive)
64 | Cc1cccc(-c2nc3c(c(SCC(=O)N4CCOCC4)n2)CCCC3)c1 | 11.1% (inactive)
65 | CC1(C)CC(=O)C2=C(C1)N=C1SCCC(=O)N1C2c1ccc(C(F)(F)F)cc1 (configuration not stated) | -1.93% (inactive)
66 | COc1cccc(NCCC(=O)c2cccc([N+](=O)[O-])c2)c1 | -8.98% (inactive)
67 | COc1ccc2c(c1)CC[C@@H]1[C@@H]2CC[C@]2(C)C(=O)CC[C@@H]12 | -1.04% (inactive)
68 | COc1cc(C2C(C(=O)OCCC#N)=C(C)NC3=C2S(=O)(=O)c2ccccc23)cc(OC)c1OC (configuration not stated) | 21.6% (active)
69 | CCNC(=S)N1CCC(c2nc3cc(C)c(C)cc3[nH]2)CC1 | -6.72% (inactive)

Row | Compound | inhibition
70 | CC1(C)CC2CC(C)(CN2c2ncnc3ccc(Br)cc23)C1 (configuration not stated) | -2.76% (inactive)
71 | Cc1ccccc1C(=O)Nc1ccc(N2CCCCCC2)cc1 | -6.04% (inactive)
72 | CCCC(=O)Nc1ccc2c(c1)nc(CCNC(=O)c1ccco1)n2C | -8.19% (inactive)
73 | COc1ccc(/C=N/NC(=O)c2ccccc2)cc1OS(=O)(=O)c1ccccc1 | -7.38% (inactive)
74 | Oc1ccc(N=Cc2c(O)ccc3ccccc23)cc1 | 5.11% (inactive)
75 | CCSc1ccccc1C(=O)Nc1ccc2c(c1)OCO2 | -7.81% (inactive)
76 | C=CS(=O)c1sc(Cl)c(N2CCOCC2)c1[N+](=O)[O-] (configuration not stated) | 17.3% (active)
77 | Cc1ccccc1NS(=O)(=O)CCCCC(Cl)(Cl)Cl | 2.33% (inactive)
78 | CC(=O)c1ccc(NC(=O)c2ccc3c(Cl)c4c(nc3c2)CCCC4)cc1 | -3.32% (inactive)
79 | COc1cccc(-n2nc(C(=O)N3CCN(Cc4ccccc4)CC3)c3ccccc3c2=O)c1 | -0.83% (inactive)
80 | CC(C)OCCCNC(=O)CNC(=O)c1cccs1 | 14.6% (active)
81 | O=c1[nH][nH]c(=O)c2cc(N3CCCC3)ccc12 | 0.44% (inactive)
82 | COc1ccccc1N1CCN(CC(=O)NCCc2ccc(S(N)(=O)=O)cc2)CC1 | 0.48% (inactive)
83 | Cc1ccc(S(=O)(=O)/N=C(\CN2CCOCC2)N2CCOCC2)cc1 | 5.6% (inactive)
84 | COc1cc(NC(=S)NCc2ccc(S(N)(=O)=O)cc2)cc(OC)c1 | 1.34% (inactive)
85 | CC1CCC(NS(=O)(=O)c2ccc3c(c2)n(C)c(=O)c(=O)n3C)CC1 (configuration not stated) | -2.22% (inactive)
86 | N#Cc1c(NC(=O)C2CC(Cl)=CCC2C(=O)O)sc2c1CCCCC2 (configuration not stated) | -6.51% (inactive)
87 | O=C(CCCC(=O)N(CC(=O)NC1CCCC1)Cc1ccccc1Cl)Nc1ccccn1 | 16.9% (active)
88 | COc1cccc(NC(=O)NCc2ccc(F)cc2)c1 | -0.62% (inactive)
89 | CC1=C(C(=O)Nc2cc(C)ccn2)C(c2cnn(C)c2)C2=C(CC(c3ccccc3)CC2=O)N1 (configuration not stated) | -4.73% (inactive)
90 | CCC(=O)N1CCCc2ccccc21 | 16.1% (active)
91 | COc1ccc(S(=O)(=O)Nc2ccc(O)c(Sc3nc4ccccc4s3)c2)cc1 | -4.18% (inactive)
92 | COC(=O)c1cccc(NS(C)(=O)=O)c1 | 2.15% (inactive)
